Holding throughout (type): functional
The test system of one assay is OVCAR-8. Nature of the assay: Cytotoxicity against human OVCAR8 cells after 48 hrs by sulforhodamine B assay. The following applies: OVCAR-8, 48 h. The gist of the method:
(§1)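 NCI 60-panel screen. Cells were grown in RPMI 1640 with 5% FBS and L-glutamine and plated at 5000–40,000 cells/well according to doubling time. They were preincubated 24 h at 37 °C, 5% CO2, then exposed 48 h to five 10-fold dilutions. Adherent cells were fixed with cold TCA, final 10%; suspension cells were fixed after settling. Cells were stained with 0.4% SRB and read at 515 nm. Tz/C/Ti growth curves gave GI50, TGI and LC50.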

Assay [1] concerns SK-MEL-28. Nature of the assay: Cytotoxicity against human SK-MEL-28 cells after 48 hrs by sulforhodamine B assay. The following applies: SK-MEL-28, 48 h. The method, boiled down:
as §1

Another assay relates to COLO 205. Kind of assay: Cytotoxicity against human COLO205 cells after 48 hrs by sulforhodamine B assay. The following applies: COLO 205, 48 h. The gist of the method:
as §1

In a further assay the test system is SF-295. Kind of assay: Growth inhibition of human SF295 cells at 10 uM after 48 hrs by sulforhodamine B assay. To be noted: SF-295, 48 h, read-out: GI. The gist of the method: (§2)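 NCI one-dose primary screen at 10 (printed mM) across the 60-line panel. Cells in RPMI 1640 with 5% FBS and 2 mM L-glutamine, plated at 5000–40,000 cells/well and incubated 24 h before dosing. Exposure 48 h at 37 °C, 5% CO2. Adherent cells were fixed with cold TCA, suspension cells fixed after settling. SRB stain, absorbance 515 nm. Reported as percent growth of treated cells relative to control.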

Another assay has as its system HOP-92. Kind of assay: Cytotoxicity against human HOP92 cells after 48 hrs by sulforhodamine B assay. To be noted: HOP-92, 48 h. The gist of the method:
as §1

Assay [2] concerns SK-MEL-28. Nature of the assay: Growth inhibition of human SK-MEL-28 cells at 10 uM after 48 hrs by sulforhodamine B assay. The following applies: SK-MEL-28, 48 h, read-out: GI. The method, boiled down:
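NCI-60 single-dose screen. Cells grown in RPMI 1640 with 5% FBS and L-glutamine, plated at 5000–40,000 cells/well by doubling time, and preincubated 24 h at 37 °C, 5% CO2. Compound stocks in DMSO, added at one concentration, then incubated 48 h. Adherent cells fixed with cold TCA (10% final), stained with 0.4% SRB, dye solubilized in 10 mM Tris base, A515 read. Reported as percent growth relative to untreated control.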

Another assay has as its system ACHN. Nature of the assay: Growth inhibition of human ACHN cells at 10 uM after 48 hrs by sulforhodamine B assay. The following applies: read-out: GI. The method, boiled down:
as §2

The mark [3] stands for this setting: read-out: LC50 (the source's name).

With `O=C(CCc1nnc(-c2ccc(Cl)cc2Cl)o1)c1nc2ccccc2[nH]1`, the concentration for 50% growth inhibition (GI50) with OVCAR-8 was 9.26 µM; in the assay with SK-MEL-28 [1], 12.7 µM; with COLO 205, 2.66 µM; in the assay on HOP-92, 1.77 µM. The concentration for total growth inhibition (TGI) with OVCAR-8 stood at 100 µM; in the assay on SK-MEL-28 [1] it was 42.7 µM; with COLO 205, 7.08 µM; in the assay with HOP-92, 15.8 µM. Moreover, the CC50 in the assay on OVCAR-8 (setting [3]), in the assay with SK-MEL-28 [1] (setting [3]), in the assay with COLO 205 (setting [3]) and in the assay with HOP-92 (setting [3]) was 100 µM throughout. Also, the values for the inhibition of growth at 10 µM with SF-295, with SK-MEL-28 [2] and in the assay with ACHN were 40.5%, 17.3% and 18.7%, respectively.
